Bioassay records: PubChem, The Scripps Research Institute Molecular Screening Center
S1P2 blocker: blocks the human S1P2 receptor. O95136. cell-based S1P2 antagonist assay, inhibition at 5 uM. inhibition, % at 5 µM. 97,000 tested, 0.21% active; in the data active means inhibition above about 45%;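 further: CRE beta-lactamase reporter cells expressing human S1P2 stimulated with S1P; 0% = agonist at EC80 alone and 100% = agonist plus reference antagonist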
Target sequence (O95136 whole entry, looked up): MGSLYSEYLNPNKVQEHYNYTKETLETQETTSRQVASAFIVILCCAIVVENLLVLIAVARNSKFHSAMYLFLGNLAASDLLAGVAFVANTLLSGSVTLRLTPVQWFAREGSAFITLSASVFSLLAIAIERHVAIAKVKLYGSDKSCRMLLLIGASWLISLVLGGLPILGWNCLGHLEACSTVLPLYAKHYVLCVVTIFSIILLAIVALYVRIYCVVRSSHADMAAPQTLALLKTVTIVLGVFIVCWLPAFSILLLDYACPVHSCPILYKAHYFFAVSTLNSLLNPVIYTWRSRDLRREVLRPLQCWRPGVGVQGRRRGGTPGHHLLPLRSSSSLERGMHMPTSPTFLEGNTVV
S1P2 agonist: S1P2 (human) receptor agonism; S1P2-expressing cell line, agonist reporter read-out; activation, % at 4.5 µM; 97,000 tested, 0.46% active; in the data active means activation above about 16%;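 further: 0% = vehicle low control and 100% = maximal reference agonist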
HIV Rev-RRE inh: disrupts HIV-1 Rev binding to RRE RNA; P05866; Rev peptide-RRE RNA binding, FRET; inhibition, % at 8 µM; 97,000 tested, 0.79% active;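 active means inhibition above the screen-wide mean plus 3 SD, cut at about 35% in these data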;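 further: 0% = median DMSO wells and 100% = median Neomycin B control wells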
Target sequence (P05866 whole entry, looked up): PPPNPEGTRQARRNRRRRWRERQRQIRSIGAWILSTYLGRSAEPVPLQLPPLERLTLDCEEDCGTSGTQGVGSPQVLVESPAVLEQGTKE
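Assay system: Labelled RRE RNA duplex and labelled Rev peptide | Times: 5 min preincubation and 15 min binding, 25 °C | Detection: FRET, ex 480 nm, em 540 and 671 nm | Evaluation: % inhibition of FRET ratio versus controls | Benchmarks: DMSO wells as 0% and neomycin B wells as 100% inhibition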
GALR2 antag: blocks the human galanin receptor 2. O43603. GALR2-expressing cells, antagonist mode. inhibition, % at 4 µM. 140,000 tested, 0.39% active;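 further: cells stimulated with galanin 1-16 at roughly its EC80; 0% = agonist challenge control and 100% = basal control without agonist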
EphB4 antag: blocks human EphB4 binding to ephrin-B2; P54760; 97,000 tested, 0.15% active; EphB4 LBD / TNYL-RAW-Alexa532 peptide, fluorescence polarization; inhibition, % at 7 µM;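 active means inhibition above the screen-wide mean inhibition plus 3 SD, cut at about 15% in these data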;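 further: 0% = DMSO wells and 100% = excess unlabeled TNYL-RAW peptide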
GALR2 ag: activates the human galanin receptor 2 | O43603 | GALR2-expressing cells, agonist activation read-out | activation, % (test concentration not listed) | 140,000 tested, 0.48% active; in the data active means activation above about 5%, passing the limit was not always enough;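 further: 0% = vehicle buffer wells and 100% = reference agonist at full effect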
GALR2 ant conf: GALR2 (human) antagonism confirmed; shares compounds with GALR2 antag; GALR2-expressing cells, antagonist mode, inhibition; inhibition, % at 4 µM; 480 tested, 60% active;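 further: cells stimulated with galanin at about its EC80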
BLA inh counter: beta-lactamase inhibition, GALR2 counterscreen; shares compounds with GALR2 antag; CHO NFAT-BLA reporter, beta-lactamase FRET, thapsigargin-stimulated; inhibition, % at 4.2 µM; 480 tested, 36% active; AID 867;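 active means inhibition above the mean inhibition across tested compounds plus 3 SD, cut at about 27% in these data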;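 further: 0% = 500 nM thapsigargin stimulated wells and 100% = unstimulated BSA only wells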
The depositor's hits bear a star; nt = no result given; [ ] = dose if it differs, or a comment. Hits are enriched below; roughly 1.7% of the tested compounds scored in any of these assays. Unless noted, no stated cut-off is given here; in the data, active means inhibition above about 27%; inactive means the rest.

SMILES | S1P2 blocker | S1P2 agonist | HIV Rev-RRE inh | GALR2 antag | EphB4 antag | GALR2 ag | GALR2 ant conf | BLA inh counter
CC(=O)c1ccc(Nc2c3c(c(C#N)c4nc5ccccc5n24)CCC3)cc1 | nt | nt | nt | -3 | nt | 1 | nt | nt
COc1cc(OC)nc(-n2ncc(Br)c(Br)c2=O)n1 | nt | nt | nt | 103* | nt | -2 | 103* | 105*
O=C1NC(c2ccccc2)C(C(=O)c2cccs2)C(O)(C(F)(F)F)N1 (stereo not drawn) | 10 | -3 | 6 | 33* | -1 | -4 | 9 | 0
COc1cccc(C(=O)Nc2ccc(S(=O)(=O)NCc3ccco3)cc2)c1 | nt | nt | nt | 29* | nt | 0 | 15 | 12
COc1cccc(C2C=C(c3cccs3)Nc3ncnn32)c1OC (stereo not drawn) | 26 | -11 | 19 | 10 | 3 | 0 | nt | nt
Cc1cc(C)c(S(=O)(=O)NCc2ccncc2)c(C)c1 | 47* | -5 | 7 | 31* | 2 | 1 | 35* | 9
Cc1ccc(NC2=Nc3ccccc3N3C2=Nc2c(c(C)nn2-c2ccccc2)C3c2ccc(O)c(O)c2)cc1 (stereo not drawn) | 77* | -9 | 8 | 58* | 2 | 4 | 51* | 69*
COc1ccc(OCCNc2cc(Cl)ccc2[N+](=O)[O-])cc1 | -1 | 1 | 6 | 71* | 9 | -4 | 11 | 5
Cc1oc(=O)c(NC(=O)c2ccccc2)cc1C(=O)c1ccccc1 | 28 | -9 | -1 | -1 | -3 | -3 | nt | nt
COc1cc(/C=C2\CC/C(=C\c3cc(OC)c(O)c(OC)c3)C2=O)cc(OC)c1O | nt | nt | nt | 58* | nt | -2 | 41* | 30*
Oc1sc(C=Nc2ccc(F)cc2)c2ccccc12 | 27 | -7 | 109*[fluorescence artefact?] | 39* | -4 | -2 | 27* | 14
CCc1cc(=O)oc2c(CN3CCCC3)c(O)c(Cl)cc12 | 0 | 9 | 7 | -12 | -2 | 2 | nt | nt
CCOCCCNc1ncnc2c1[nH]c1ccccc12 | 20 | -5 | 9 | 29* | -4 | -1 | 25 | 16
Clc1ccc2nc(N3CCNCC3)nc(-c3ccccc3)c2c1 | 2 | 59* | 0 | 35* | 14 | 24* | 30* | 50*
CCN1CCc2c(sc(NC(=O)Nc3ccc(Cl)c(Cl)c3)c2C(N)=O)C1 | nt | nt | nt | 27* | nt | -1 | 25 | 21
O=C(O)CCCCCN1C(=O)/C(=C\c2ccncc2)SC1=S | nt | nt | nt | -3 | nt | -1 | nt | nt
Cc1nn(-c2ccccc2)c2c1C(c1ccc(O)c(O)c1)N1C(=N2)C(Nc2ccccc2)=Nc2ccccc21 (stereo not drawn) | 85* | -12 | 7 | 47* | -6 | 2 | 37* | 59*
COc1ccc(C=Nc2cccc3c(=O)[nH][nH]c(=O)c23)c2ccccc12 | -39 | 0 | 9 | -11 | 1 | 0 | nt | nt
COc1cc(OC)c(OC)cc1/C=C/C(=O)c1ccc(NS(=O)(=O)c2ccc(C)cc2)cc1 | nt | nt | nt | 31* | nt | -1 | 21 | 19
COc1ccc(NC2=Nc3cccc4cccc2c34)cc1 | nt | nt | nt | 27* | nt | 0 | 16 | 6
CCCN1C(=O)/C(=N\OCC(=O)NC23CC4CC(CC(C4)C2)C3)c2ccccc21 | nt | nt | nt | 5 | nt | -1 | nt | nt
N#C/C(=C/c1ccc(-c2ccc(S(N)(=O)=O)cc2)o1)c1nc2ccccc2s1 | nt | nt | nt | 28* | nt | 0 | 41* | 52*
O=S(=O)(/C(=C/c1ccc(C(F)(F)F)cc1)c1nc2ccccc2[nH]1)c1ccccc1 | nt | nt | nt | 38* | nt | 2 | 51* | 45*
Nc1nn(-c2ccccc2)c(N)c1N=Nc1ccccc1 | nt | nt | nt | 28* | nt | -1 | 16 | 9
CN(C)c1nc(Nc2ccc(Cl)cc2)nc(OCC#N)n1 | -8 | -5 | 4 | 35* | 0 | -2 | 30* | 14
SMILES | S1P2 blocker | S1P2 agonist | HIV Rev-RRE inh | GALR2 antag | EphB4 antag | GALR2 ag | GALR2 ant conf | BLA inh counter
O=C(NCCC(=O)N1CCN(c2ncccn2)CC1)c1ccccc1Cl | -4 | -2 | 5 | -16 | 8 | -2 | nt | nt
CSc1nnc(Cn2c(=O)sc3ccccc32)n1CCc1ccccc1 | 17 | -5 | 8 | 4 | 2 | -2 | nt | nt
CCn1nc(NC(=O)c2ccccn2)c2cc3cc(C)ccc3nc21 | -35 | 14 | 8 | 12 | -2 | 8 | nt | nt
O=C(COc1ccc2ccccc2c1Br)NC(=S)Nc1cccc(CO)c1 | nt | nt | nt | 1 | nt | -1 | nt | nt
CN1C2CCC1/C(=C/c1cccn1C)C(=O)/C2=C\c1cccn1C | nt | nt | nt | 24 | nt | -1 | nt | nt
O=C(CN1CCC(NC(=O)Cc2ccccc2)CC1)Nc1cccc2ccccc12 | -7 | -11 | 5 | -8 | -3 | -3 | nt | nt
C=CCn1c(C)cc(C(=O)Cn2ncc(Cl)c(Cl)c2=O)c1C | nt | nt | nt | 57* | nt | -2 | 46* | 21
CC1(C)CC(=O)C(C(C2=C(O)CC(C)(C)CC2=O)c2cccc(O)c2)C(=O)C1 (stereo not drawn) | 19 | -7 | 6 | 0 | 6 | -2 | nt | nt
COC(=O)c1cccc(NC(=O)c2nn(C)c(=O)c3ccccc23)c1 | nt | nt | nt | 7 | nt | -1 | nt | nt
CCN1CCN(Cc2ccc(NC(=O)CC3Oc4ccc(C)cc4NC3=O)cc2)CC1 (stereo not drawn) | 16 | -6 | -2 | 34* | -10 | -2 | 2 | 3
COc1ccc(NC(=O)/C(Cl)=C(/Cl)S(=O)Cc2ccccc2)cn1 (stereo not drawn) | 101* | -7 | 8 | 105* | 9 | -3 | 102* | 106*
C=CCNC(=O)c1onc(CSc2ccccc2CC)c1C(=O)O | -15 | -9 | -2 | -3 | -5 | -2 | nt | nt
COC(=O)C1=CN(C)C=C(C(=O)OC)C1c1ccc(O)c(OC)c1 | 0 | -6 | 5 | -2 | 5 | 0 | nt | nt
O=C(Nc1ncc(Cc2ccc(SC(F)F)cc2)s1)c1ccc(OC(F)F)cc1 | nt | nt | nt | 33* | nt | 3 | 8 | 27*
Cn1c(=O)c(=O)n(C)c2cc(S(=O)(=O)Nc3ccc4c(c3)OCCO4)ccc21 | 12 | -3 | 6 | 2 | 5 | 0 | nt | nt
CC1(C)OC(=O)C(=NNc2ccc(Br)cc2)C(=O)O1 | nt | nt | nt | 10 | nt | -2 | nt | nt
CCCCNS(=O)(=O)c1ccc(S(=O)(=O)NCc2ccncc2)cc1 | 19 | -4 | 5 | 27* | 2 | -2 | 20 | 13
COc1ccc(C(=O)c2ccc(OC)c(OC)c2)cc1 | -28 | -1 | 11 | -4 | 5 | 0 | nt | nt
O=C(Nc1cccc(F)c1)c1sc(Cl)nc1-c1ccccc1 | nt | nt | nt | 27* | nt | -2 | 14 | 11
